Measured values reported in paper PMC12484386 (Journal of Clinical Pharmacology, 2025).

Experiments:
[1] = test system: plasma protein; conditions: cited from earlier work
[2] = molecular target: HSA (Homo sapiens, UniProt P02768); test: Separate in vitro equilibrium dialysis study, binding to HSA; assay type: in vitro ADME; conditions: HSA (human serum albumin)
[3] = Renal impairment study; assay type: in vivo, human
Summary of the method: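 Renal function by Cockcroft-Gault. Parent and M11 plasma predose to 240 h by LC-MS/MS (1.00-750 ng/mL); unbound fraction by equilibrium dialysis at 4 h. Ln-parameters by one-way ANOVA; GMR with 90% CI.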

[4] = single oral 5 mg radiolabeled fruquintinib, healthy volunteers; cited from earlier work
[5] = cited from earlier work
[6] = Plasma protein binding in human plasma at 1-10 µM; assay type: in vitro ADME
[7] = test system: AAG; test: Separate in vitro equilibrium dialysis study, binding to AAG; assay type: in vitro ADME; conditions: AAG (alpha-1-acid glycoprotein)
[8] = Safety and tolerability, renal impairment study; assay type: in vivo, human
[9] = Safety and tolerability, hepatic impairment study; assay type: in vivo, human
[10] = cited from earlier work; remark: listed apart in the source
[11] = Hepatic impairment study; assay type: in vivo, human
Summary of the method: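 Open-label single oral dose after ≥10 h overnight fast, held to 2 h postdose: Child-Pugh B (n=8) 2 mg; matched normal hepatic function (n=8) 5 mg. Parent and M11 plasma sampled predose to 240 h by validated LC-MS/MS (1.00-750 ng/mL). Data dose-normalized to 5 mg. Ln-transformed parameters by one-way ANOVA, cohort fixed; GMR and 90% CI back-transformed; unbound parameters analysed likewise.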

[12] = cited from earlier work; remark: listed apart in the source
[13] = moderate renal impairment vs normal renal function
[14] = severe renal impairment compared with normal renal function
[15] = severe renal impairment vs normal renal function
[16] = moderate hepatic impairment vs normal hepatic function

Sequence of HSA (P02768 25-609): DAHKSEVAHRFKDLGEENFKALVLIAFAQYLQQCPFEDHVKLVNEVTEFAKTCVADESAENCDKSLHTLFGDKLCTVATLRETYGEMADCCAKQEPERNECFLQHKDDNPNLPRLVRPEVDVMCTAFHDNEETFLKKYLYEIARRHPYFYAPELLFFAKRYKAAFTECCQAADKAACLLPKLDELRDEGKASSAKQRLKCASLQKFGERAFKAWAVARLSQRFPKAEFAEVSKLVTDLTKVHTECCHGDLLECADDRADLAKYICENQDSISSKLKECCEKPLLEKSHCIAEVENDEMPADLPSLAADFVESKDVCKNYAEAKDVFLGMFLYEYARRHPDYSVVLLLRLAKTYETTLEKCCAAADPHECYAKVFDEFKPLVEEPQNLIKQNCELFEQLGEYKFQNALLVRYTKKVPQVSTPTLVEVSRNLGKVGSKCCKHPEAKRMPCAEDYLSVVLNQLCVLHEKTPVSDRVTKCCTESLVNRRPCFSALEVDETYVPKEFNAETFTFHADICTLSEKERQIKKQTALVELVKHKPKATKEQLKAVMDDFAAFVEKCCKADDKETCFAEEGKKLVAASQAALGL

CNC(=O)c1c(C)oc2cc(Oc3ncnc4cc(OC)c(OC)cc34)ccc12 [fruquintinib]
protein binding in human plasma [1]: approximately 95% | fraction unbound at 0.1 µM [2]: 0.0565 | fraction unbound at 1 µM [2]: 0.0635 | fraction unbound at 10 µM [2]: 0.0627 | CL/F, mean (SD) ([3]; moderate renal impairment (CrCl 30-59 mL/min), N = 8, single oral 5 mg): 14.2 mL/min | difference across Cmax, AUC0-t, and AUC0-inf ([3]; moderate renal impairment compared with normal renal function): less than 8% | LS GMR DN AUC0-inf [90% CI] [3, 13]: 1.07 | LS GMR DN AUC0-t [90% CI] [3, 13]: 1.06 | LS GMR DN Cmax [90% CI] [3, 13]: 0.95 | CL/F, mean (SD) ([3]; normal renal function, N = 8, single oral 5 mg): 15.0 mL/min | CL/F, mean (SD) ([3]; severe renal impairment (CrCl 15-29 mL/min), N = 8, single oral 2 mg): 15.0 mL/min | difference in AUCs [3, 14]: less than 3% | dose-normalized Cmax lower [3, 14]: approximately 11% | LS GMR DN AUC0-inf [90% CI] [3, 15]: 1.01 | LS GMR DN AUC0-t [90% CI] [3, 15]: 0.97 | LS GMR DN Cmax [90% CI] [3, 15]: 0.89 | dose recovered in feces [4]: 30% | dose recovered in urine [4]: approximately 60% | dose recovered unchanged in feces [4]: 5% | dose recovered unchanged in urine [4]: 0.5% | inter-individual variability in apparent oral clearance [5]: 26% | impact of mild to moderate renal impairment and mild hepatic impairment on PK ([5]; population PK analysis): no clinically meaningful impact | fraction unbound at 1 µM [6]: 0.046 | fraction unbound at 3 µM [6]: 0.047 | fraction unbound at 10 µM [6]: 0.047 | fraction unbound at 0.1 µM [7]: 0.356 | fraction unbound at 1 µM [7]: 0.358 | fraction unbound at 10 µM [7]: 0.413 | participants with TEAEs ([8]; 3 of the 24 participants): 12.5% | participants with headache ([8]; moderate renal impairment, one of eight, grade 1, nonserious, not related): 12.5% | participants with hypoglycemia ([8]; moderate renal impairment, one of eight, grade 3, nonserious, not related): 12.5% | participants with eye pruritis and periorbital edema ([8]; normal renal function, one of eight, grade 1, nonserious, not related): 12.5% | participants with treatment emergent adverse events (TEAEs) ([9]; 4 of the 16 participants, all TEAEs in moderate hepatic impairment): 25.0% | tolerability ([9]; both studies, single dose 2 or 5 mg): generally well tolerated | participants with treatment-related TEAEs ([9]; hepatic impairment study, three of 16 participants): 18.8% | participants with dizziness ([9]; moderate hepatic impairment, one of 8, grade 1, nonserious, related): 12.5% | participants with urinary tract infection ([9]; moderate hepatic impairment, one of 8, grade 2, nonserious, not related): 12.5% | elimination half-life (t1/2) [10]: approximately 42 h | weight-normalized apparent clearance [10]: approximately 0.17 mL/min/kg | time to steady-state concentrations ([10]; consecutive QD dosing): 14 days | median time to maximum plasma concentration (Tmax) ([10]; oral administration, patients with cancer): approximately 2 h | accumulation at steady-state ([10]; relative to a single dose, QD dosing): approximately 4 fold | CL/F, mean (SD) ([11]; moderate hepatic impairment (Child-Pugh B), N = 8, single oral 2 mg): 17.4 mL/min | difference in dose-normalized Cmax ([11]; moderate hepatic impairment compared with normal hepatic function): less than 5% | AUCs lower ([11]; moderate hepatic impairment compared with normal hepatic function, dose normalized): approximately 10% | LS GMR DN AUC0-inf [90% CI] [11, 16]: 0.91 | LS GMR DN AUC0-t [90% CI] [11, 16]: 0.89 | LS GMR DN Cmax [90% CI] [11, 16]: 1.04 | CL/F, mean (SD) ([11]; normal hepatic function, N = 8, single oral 5 mg): 15.3 mL/min | change in fruquintinib exposure ([12]; co-administration with itraconazole, a strong CYP3A inhibitor): did not result in clinically meaningful change | reduction of fruquintinib exposure ([12]; concurrent use of rifampin, a strong metabolic enzyme inducer): approximately 65%
